# S1P1 ag pot = S1P1 (human) agonism or agonism potentiation. S1P1 CRE-bla cells, forskolin, beta-lactamase FRET, potentiator mode; S1P1 agonist co-added at EC20, 2 nM; 100% = saturating reference agonist, 0% = basal. activation, % at 9.5 µM. 56,000 compounds, 0.57% hits;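 active = activation above a cutoff set at the mean activation of all tested compounds plus 3 SD, cut at about 54% in these data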;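 also: forskolin at 4 µM as EC80 and the EC20 agonist is SEW2871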
# D1 mod = D1 dopamine receptor (human) allosteric modulation; P21728; HEK293 D1, CRE-luciferase, dopamine EC30 potentiation; actives deviate in either direction; B-score at 10 µM; 58,000 compounds, 5.9% hits; AID 641;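 active = luminescence count or its row- and column-corrected plate score outside the 99.7% band of the plate's sample wells, on either side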
# Target sequence (P21728 whole entry, looked up): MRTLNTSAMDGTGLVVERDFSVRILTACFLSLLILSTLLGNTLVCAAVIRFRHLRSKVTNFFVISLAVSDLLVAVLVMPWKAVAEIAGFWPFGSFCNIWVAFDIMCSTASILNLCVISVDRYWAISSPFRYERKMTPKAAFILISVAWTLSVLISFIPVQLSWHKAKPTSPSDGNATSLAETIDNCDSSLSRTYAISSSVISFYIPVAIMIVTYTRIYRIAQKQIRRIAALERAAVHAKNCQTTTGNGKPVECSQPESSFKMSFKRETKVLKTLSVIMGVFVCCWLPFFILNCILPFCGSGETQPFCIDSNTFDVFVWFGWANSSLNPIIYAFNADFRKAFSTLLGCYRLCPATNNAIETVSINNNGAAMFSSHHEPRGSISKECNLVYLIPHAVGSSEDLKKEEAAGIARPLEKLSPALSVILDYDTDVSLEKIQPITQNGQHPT
# S1P3 ag = S1P3 (human) receptor agonism; AID 373; S1P3 NFAT-BLA reporter cells, FRET ratio; relative to 1 µM S1P, basal subtracted; Q99500; activation, % at 4.5 µM; 60,000 compounds, 0.1% hits;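 active = activation above the screen-wide mean plus 3 SD, cut at about 4.5% in these data, passing the limit was not always enough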
#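 Benchmarks: high control 1 µM S1P / System: stable CHO line with human S1P3, Gα16, NFAT-BLA reporter / Dosing: single compound concentration, 4.5 µM final / Timing: 4 h compound at 37 °C, 2 h substrate at RT / Measured by: FRET β-lactamase substrate fluorescence, excitation 405 nm, 460/535 nm emission ratio, background-subtracted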
# M1 antagonist = M1 muscarinic receptor (rat) antagonism | B-score at 10 µM | P08482 | CHO-M1 cells, Fluo-4 calcium, ACh EC80 antagonist mode; active compounds read low | 64,000 compounds, 3.4% hits | AID 628;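 active = calcium fluorescence response, raw or row-and-column corrected B-score, differing from the plate sample mean either way at a set confidence level, mostly lower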
# M1 agonist = agonists of M1 muscarinic receptor; CHO-M1 cells, Fluo-4 calcium fluorescence, agonist mode; active compounds read high; B-score at 10 µM; 64,000 compounds, 3% hits; AID 626;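 active = fluorescence rise, raw or as B-score row- and column-corrected plate score, outside the 99.7% band of its plate's samples, either direction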
# M1 agonist conf = rat M1 muscarinic agonism, confirmation; shares compounds with M1 agonist; CHO-M1 cells, Fluo-4 calcium fluorescence, agonist mode; actives lie on both sides; fluorescence change (max-min) at 10 µM; 1,700 compounds, 19% hits; AID 1488;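 active = fluorescence change differs from the solvent-only DMSO control mean at a set confidence level in both duplicate runs; inconclusive = differs from solvent-only control mean in just one of two runs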;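 also: an EC20 dose of acetylcholine follows compound addition during the same imaging run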
# M4 ag counter = counter-screen for M1 agonists: activity at rat M4 receptor. shares compounds with M1 agonist. CHO M4/Gqi5 cells, Fluo-4 calcium fluorescence, agonist mode; actives lie on both sides. fluorescence change (max-min) at 10 µM. 1,700 compounds, 9% hits;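 active = fluorescence change differing from the plate's solvent-only control wells at 99.7% confidence in both duplicates, whether higher or lower; inconclusive = differs from solvent controls in only one of two duplicates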
# Hits are given with their value; – = inactive; ? = inconclusive; · = no result shown. Rows were chosen to be rich in hits. Some 11% of all compounds tested hit in one or more screens of this group.
SMILES,S1P1 ag pot,D1 mod,S1P3 ag,M1 antagonist,M1 agonist,M1 agonist conf,M4 ag counter
N#Cc1cccc(NC(=O)c2nc(-c3ccccc3)n(-c3ccccc3)n2)c1,–,–,–,–,3.51,–,–
COC(=O)C1=C(C)N=c2s/c(=C3\C(=O)Nc4ccccc43)c(=O)n2C1c1ccccc1 (stereo not given),–,–,–,–,–,·,·
Cc1cc(C)n(-c2nc3sc4c(c3c3nnc(SC(C)C)n23)CC(C)(C)OC4)n1,–,–,–,–,–,·,·
Cc1cc(C)c2c(c1)-c1c(ssc1=S)C(C)(C)N2C(=O)CSc1nncn1C,–,–,–,–,–,·,·
O=S1(=O)C=CC(N2CCOCC2)C1 (stereo not given),·,–,·,–,–,·,·
Cc1ccc(-c2c(C#N)c(N)nc3c2CCCCC3)o1,·,·,–,–,–,·,·
COC(=O)[C@@H](NC(=O)NCc1ccccc1Cl)C(C)C,–,–,–,–,–,·,·
Cc1cc2cc(CNC(=O)Cc3cccs3)ccc2n1C,–,–,–,–,–,·,·
O=C(O)CCCc1nc2ccccc2s1,–,–,–,–,–,·,·
O=C(O)c1c(-c2ccccc2)c2oc3ccccc3c2[nH]c1=O,–,–,–,–,–,·,·
CCCC(=O)c1ccc(N2CCCCCC2)c(F)c1,·,–,–,–,–,·,·
CC(=O)Nc1ccc(OCC(O)CN2CCN(c3ccc(C)c(Cl)c3)CC2)cc1 (stereo not given),·,-2.6,–,–,1.89,–,–
CCOc1ccc(C2CC(c3ccccc3)Nc3nc(N)nn32)cc1 (stereo not given),–,·,–,–,–,·,·
COC(=O)c1ccccc1NC(=O)C1COc2ccccc2O1 (stereo not given),–,·,–,–,–,·,·
COC(=O)c1ccc2c(c1)SC1=C(CCCC1=O)N2,–,–,–,–,11.3,–,?
Cc1cc(C)nc(-n2nc(C)cc2Nc2ccccc2)n1,–,–,–,–,–,·,·
CCOC(=O)C1CCN(C(=O)Nc2ccc3nc(-c4ccco4)c(-c4ccco4)nc3c2)CC1,·,–,·,-12,84,392,?
c1ccc(Nc2nc(N3CCCCC3)nc(N3CCNCC3)n2)cc1,·,–,–,–,11,–,–
Cc1cc(C(=O)N2CCN(c3ncccn3)CC2)c2cc(F)ccc2n1,–,·,–,–,–,·,·
Cc1oc(-c2ccc(Cl)cc2)nc1CN1CCCC(C(=O)N2CCN(C(=O)c3ccco3)CC2)C1 (stereo not given),–,-3.3,–,–,4,–,–
O=S(=O)(Nc1ncnc2sc3c(c12)CCC3)c1ccc(Cl)s1,–,–,–,–,–,·,·
C/C(N)=C(/C#N)C(=O)CSc1nnc(Nc2c(C)cccc2C)s1,–,–,–,–,–,·,·
CCN1CCCC1CNC(=O)c1nn(-c2ccc(C)cc2)c(=O)c2c1c1ccccc1n2C (stereo not given),–,–,–,–,–,·,·
Cc1cc(-c2ccccc2)n(-c2ccc(C(=O)N3CCN(c4ncccn4)CC3)cc2)n1,–,·,–,–,9.2,?,?
Cc1cnc(-c2nnc(N(C)C(=O)C3CCCO3)s2)cn1 (stereo not given),–,–,–,–,-1.74,–,–
SMILES,S1P1 ag pot,D1 mod,S1P3 ag,M1 antagonist,M1 agonist,M1 agonist conf,M4 ag counter
CCC(Oc1ccccc1)C(=O)Nc1ccc(S(=O)(=O)NCC2CCCO2)cc1 (stereo not given),–,–,–,–,-2.2,–,–
CCCCn1c(=NC(=O)c2ccc3c(c2)OCO3)c(C#N)cc2c(=O)n3cccc(C)c3nc21,–,–,–,–,13,?,–
O=C(Cn1ccccc1=O)c1cccs1,–,–,–,–,–,·,·
CCOc1ccc(C2/C(=C(/O)c3ccc(Cl)cc3)C(=O)C(=O)N2CCCN(C)C)cc1OC (stereo not given),–,–,–,–,–,·,·
COc1cc(OC)c(-c2nnc(-c3ccc(OC)c(OC)c3OC)o2)cc1OC,·,–,–,–,4.5,-30,–
O/N=C1\CCc2cc(Cl)ccc21,–,·,–,–,5.48,–,–
CCOC(=O)c1cc(-c2ccc(/C=N\n3cnnc3)o2)ccc1Cl,–,–,–,–,4.9,-27,–
Cc1nc(NC(C)c2ccccc2)c2oc3ccccc3c2n1 (stereo not given),–,–,–,–,3.3,–,–
COc1ccc(C2C(C#N)=C(N)N3C(=C2C#N)Sc2ccccc23)cc1 (stereo not given),–,–,–,–,46,131,–
CCOc1ccc(S(=O)(=O)N(C)CCO)cc1-c1nc2c(C(C)(C)C)nn(C)c2c(=O)[nH]1,–,·,–,–,5.6,–,–
O=C1c2ccccc2C(=O)N1CCc1nc2ccccc2c(=O)n1Cc1ccco1,–,–,–,–,9.44,–,–
COc1cccc2cc(C(=O)N3CCC(C)CC3)c(=O)oc12,–,–,–,–,–,·,·
O=S(=O)(NCc1ccncc1)c1ccc(Br)s1,110,–,–,–,3.7,–,–
COC(=O)Nc1nnc(CCc2ccccc2)s1,–,–,–,–,–,·,·
O=C(Nc1ccc2c(c1)OCCO2)c1ccc(Br)c(S(=O)(=O)N2CCOCC2)c1,–,–,–,–,11,?,–
Cc1sc2c(c1C)CN(Cc1ccco1)CN2C(=O)c1ccccc1,–,·,–,–,–,·,·
Cc1nc2sc3c(c2c(=O)o1)CC(C)(C)OC3,–,–,–,–,–,·,·
CSc1nnc(-c2ccc(F)cc2)o1,–,–,–,–,–,·,·
COc1ccc(C2C(C#N)=C(N)OC(C(C)(C)C)=C2C#N)cc1OC (stereo not given),–,–,–,–,–,·,·
CCCCN(C)CCn1c(=S)[nH]c2ccc(N3CCOCC3)cc2c1=O,·,–,·,–,–,·,·
Cc1nnc(SCCn2c(N3CCC(Cc4ccccc4)CC3)nc3c2c(=O)[nH]c(=O)n3C)s1,·,–,·,–,–,·,·
CC1CCCCN1Cc1nc2c(c(=O)n(C)c(=O)n2C)n1Cc1cccc2ccccc12 (stereo not given),–,–,–,–,–,·,·
COc1cc(-c2nnc3sc(Cc4ccccc4)nn23)cc(OC)c1OC,–,–,–,–,–,·,·
Cc1cc(OCc2nnc(SCC(=O)OC3CCCCC3)o2)ccc1Cl,–,–,–,–,4.6,?,?
O=C(COc1ccccc1)Nc1ccccc1C(=O)NCc1ccco1,–,–,–,–,6.7,?,–
COc1ccccc1N1CCN(C(=O)c2ccc(CS(=O)(=O)c3ccccc3OC)o2)CC1,–,–,–,–,4.52,–,?
COc1cccc(C(=O)N(Cc2cc3cc(C)ccc3[nH]c2=O)CC2CCCO2)c1 (stereo not given),–,–,–,·,·,·,·
CCN(CC)S(=O)(=O)c1cccc(-c2nnc(SCCOc3ccc(Cl)cc3)o2)c1,–,–,–,–,–,·,·

# Assay outcomes: PubChem BioAssay, several laboratories
